From ChEMBL document CHEMBL5579848, “Isothiocyanate-Corticosteroid Conjugates against asthma: Unity makes strength” (Eur J Med Chem, 2024)
Values after ≈ are worked out from the molar mass of the structure shown. Active and inactive are the calls of the source. The rule behind the calls is not given here.

Key:
[1] = tested on: RBL-2H3; experiment: Inhibition of mast cell degranulation in DNP-HSA antigen sensitized rat RBL-2H3 cells assessed as reduction in beta-hexoaminosidase release at 100 uM preincubated for 5 mins followed by DNP addition and measured after 1 hr by multiplate reader; assay type: functional, cell-based; settings: time 65.0 min
In short: (§1)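 RBL-2H3 cells (72×10^3/well) were sensitized overnight with anti-DNP IgE 0.50 µg/ml, then moved to phenol-free DMEM with 1 mg/ml BSA. Cells were preincubated 5 min at 37 °C with 0.1 % DMSO, cromolyn 1 mM or compound 100 μM, then challenged with DNP-HSA 10 ng/ml. After 1 h, supernatant was incubated 1 h with 1.4 mM p-nitrophenyl-N-acetyl-β-D-glucosaminide (citrate pH 4.2), stopped with Trizma pH 9.4, and read at 405 nm.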

[2] = tested on: Mus musculus; experiment: Anti-asthmatic activity in OVA-induced female BALB/c mouse model assessed as inhibition of bronchial hyperreactivity at 3.512 x 10^-6M, ip for 30 min before every ovalbumin challenge on day 0 and 7 and measured after 21 days by isometric force transducer analysis; assay type: functional, organism-based; settings: dose 3.512 10^-6M, time 21.0 day
In short: (§2)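 Female BALB/c mice (20 g, 8 weeks) sensitized s.c. with 100 μg ovalbumin adsorbed to 13.3 mg aluminum hydroxide gel (0.4 ml) on days 0 and 7; saline controls. Test agent (1–2 mg/kg, or equimolar 3,51 × 10^-6 mol) or vehicle given ip 30 min before each OVA dose. Killed day 21 by enflurane overdose; lungs, bronchi, blood collected.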

[3] = tested on: Mus musculus; experiment: Anti-asthmatic activity in OVA-induced female BALB/c mouse model assessed as reduction in lung damage at 3.512 x 10^-6M, ip for 30 min before every ovalbumin challenge on day 0 and 7 and measured after 21 days by H and E staining based microscopic analysis; assay type: functional, organism-based; settings: dose 3.512 10^-6M, time 21.0 day; in short: as §2
[4] = tested on: Mus musculus; experiment: Anti-asthmatic activity in OVA-induced female BALB/c mouse model assessed as reduction in IgE level in plasma at 3.512 x 10^-6M, ip for 30 min before every ovalbumin challenge on day 0 and 7 and measured after 21 days by ELISA; assay type: functional, organism-based; settings: dose 3.512 10^-6M, time 21.0 day; in short: as §2
[5] = tested on: Mus musculus; experiment: Anti-asthmatic activity in OVA-induced female BALB/c mouse model assessed as reduction in pulmonary IL-13 level at 3.512 x 10^-6M, ip for 30 min before every ovalbumin challenge on day 0 and 7 and measured after 21 days by ELISA; assay type: functional, organism-based; settings: dose 3.512 10^-6M, time 21.0 day; in short: as §2
[6] = Half life in simulated gastric fluid at pH 1.2 in absence of pepsin at 100 uM incubated at 37 degreeC up to 24 hrs by UPHLC analysis; assay type: ADME; settings: simulated gastric fluid without pepsin
In short: (§3)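 A 10 mM DMSO stock was diluted to 100 μM in PBS (pH 7.4, 50 mM) or pepsin-free SGF (pH 1.2) and held at 37 ± 0.5 °C for 24 h. Timed aliquots were quantified by reverse-phase UHPLC-DAD against calibration curves (1.56–100 ppm), tracking the parent compound plus aminoacetate and corticosteroid metabolites. Pseudo-first-order t1/2 was calculated; n = 3.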

[7] = Half life in PBS at pH 7.4 at 100 uM incubated at 37 degreeC up to 24 hrs by UPHLC analysis; assay type: ADME; in short: as §3
[8] = target: Albumin (Bos taurus, UniProt P02769); experiment: Half life in 3% bovine serum albumin at 200 uM incubated up to 4 hrs by UHPLC analysis; assay type: ADME; settings: cattle, 3% bovine serum albumin solution
In short: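 A 10 mM DMSO stock was diluted to 200 μM in 3 % BSA in PBS and incubated at 37 ± 0.5 °C for up to 4 h. Timed samples were deproteinized with an equal volume of acetonitrile/0.1 % TFA, centrifuged, filtered and quantified by UHPLC. Results are given as pseudo-first-order t1/2 or % parent remaining at 10 min; n ≥ 3.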

[9] = Solubility of compound in simulated gastric fluid at pH 1.2 in absence of pepsin at 5 mg incubated at 25 degreeC for 6 hrs by UHPLC analysis; assay type: ADME; settings: simulated gastric fluid without pepsin
In short: (§4)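 Solid compound (5 mg) was shaken in 1 mL water, PBS (pH 7.4, 50 mM) or pepsin-free SGF (pH 1.2) for 6 h at 25 °C. Suspensions were filtered (0.45 μm) and the filtrate quantified by UHPLC, reported in mg/L; triplicate, mean values.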

[10] = Solubility of compound in PBS at pH 7.4 at 5 mg incubated at 25 degreeC for 6 hrs by UHPLC analysis; assay type: physicochemical; in short: as §4
[11] = Solubility of compound in water at 5 mg incubated at 25 degreeC for 6 hrs by UHPLC analysis; assay type: physicochemical; in short: as §4
[12] = Induction of H2S release in PBS at pH 7.4 at 100 uM measured after 30 mins by free radical analyzer; assay type: physicochemical; settings: buffer, pH 7.4, 0.5 h
In short: (§5)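 An H2S-selective mini-electrode was equilibrated in PBS pH 7.4, and compound was added to 100 μM final (1 % DMSO). Amperometric current was recorded for 30 min, with or without L-cysteine 4 mM added 10 min before. Current was converted to H2S using NaHS calibration (1–10 µM, pH 4.0); mean ± SEM.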

[13] = Induction of H2S release in PBS at pH 7.4 at 100 uM pretreated with L-Cys for 10 mins followed by compound addition and measured after 30 mins by free radical analyzer; assay type: physicochemical; settings: buffer, pH 7.4, 0.5 h; in short: as §5
[14] = tested on: RBL-2H3; experiment: Cytotoxicity against rat RBL-2H3 cells assessed as reduction cell viability at 100 uM after 24 hrs by WST assay; assay type: toxicity, cell-based; settings: rbl-2h3, 24 h
In short: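 RBL-2H3 cells were grown in MEM with 10 % FBS, 10^4 cells/well, and attached for 24 h. They were then exposed 24 h to 100 μM compound (final) or 0.1 % DMSO. WST-1 (1:10) was added for 60 min at 37 °C and absorbance read at 450 nm. Viability is expressed as % of vehicle; mean ± SEM.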

[15] = tested on: Mus musculus; experiment: Anti-asthmatic activity in OVA-induced ip dosed female BALB/c mouse model assessed as inhibition of bronchial hyperreactivity administered 30 min prior to every ovalbumin challenge on day 0 and 7 and measured after 21 days by isometric force transducer analysis; assay type: functional, organism-based; settings: dose 1-2 mg/kg, time 21.0 day; in short: as §2
[16] = tested on: Mus musculus; experiment: Anti-asthmatic activity in OVA-induced female BALB/c mouse model assessed as reduction in alpha-SMA positive muscle layers at 1 to 2 mg/kg, ip for 30 min before every ovalbumin challenge on day 0 and 7 and measured after 21 days by immunohistochemical staining based microscopic analysis; assay type: functional, organism-based; settings: dose 1-2 mg/kg, time 21.0 day; in short: as §2
[17] = tested on: Mus musculus; experiment: Anti-asthmatic activity in OVA-induced female BALB/c mouse model assessed as reduction in cell infiltration at 1 mg/kg, ip for 30 min before every ovalbumin challenge on day 0 and 7 and measured after 21 days by H and E staining based microscopic analysis; assay type: functional, organism-based; settings: time 21.0 day; in short: as §2
[18] = tested on: Mus musculus; experiment: Anti-asthmatic activity in OVA-induced female BALB/c mouse model assessed as reduction in thickening of airway smooth muscle layer at 1 mg/kg, ip for 30 min before every ovalbumin challenge on day 0 and 7 and measured after 21 days by H and E staining based microscopic analysis; assay type: functional, organism-based; settings: time 21.0 day; in short: as §2
[19] = tested on: Mus musculus; experiment: Anti-asthmatic activity in OVA-induced female BALB/c mouse model assessed as reduction in detachment of the lamina propria at 1 mg/kg, ip for 30 min before every ovalbumin challenge on day 0 and 7 and measured after 21 days by H and E staining based microscopic analysis; assay type: functional, organism-based; settings: time 21.0 day; in short: as §2
[20] = tested on: Mus musculus; experiment: Anti-asthmatic activity in OVA-induced female BALB/c mouse model assessed as reduction in cell infiltration at 2 mg/kg, ip for 30 min before every ovalbumin challenge on day 0 and 7 and measured after 21 days by H and E staining based microscopic analysis; assay type: functional, organism-based; settings: time 21.0 day; in short: as §2
[21] = tested on: Mus musculus; experiment: Anti-asthmatic activity in OVA-induced female BALB/c mouse model assessed as reduction in thickening of airway smooth muscle layer at 2 mg/kg, ip for 30 min before every ovalbumin challenge on day 0 and 7 and measured after 21 days by H and E staining based microscopic analysis; assay type: functional, organism-based; settings: time 21.0 day; in short: as §2
[22] = tested on: Mus musculus; experiment: Anti-asthmatic activity in OVA-induced female BALB/c mouse model assessed as reduction in detachment of the lamina propria at 2 mg/kg, ip for 30 min before every ovalbumin challenge on day 0 and 7 and measured after 21 days by H and E staining based microscopic analysis; assay type: functional, organism-based; settings: time 21.0 day; in short: as §2
[23] = tested on: Mus musculus; experiment: Anti-asthmatic activity in OVA-induced female BALB/c mouse model assessed as reduction in IgE level in plasma at 2 mg/kg, ip for 30 min before every ovalbumin challenge on day 0 and 7 and measured after 21 days by ELISA; assay type: functional, organism-based; settings: time 21.0 day; in short: as §2
[24] = tested on: Mus musculus; experiment: Anti-asthmatic activity in OVA-induced ip dosed female BALB/c mouse model assessed as reduction in pulmonary IL-13 level administered for 30 min before every ovalbumin challenge on day 0 and 7 and measured after 21 days by ELISA; assay type: functional, organism-based; settings: dose 1-2 mg/kg, time 21.0 day; in short: as §2
[25] = tested on: Mus musculus; experiment: Anti-asthmatic activity in OVA-induced female BALB/c mouse model assessed as reduction in alpha-SMA positive muscle layers at 3.512 x 10^-6M, ip for 30 min before every ovalbumin challenge on day 0 and 7 and measured after 21 days by immunohistochemical staining based microscopic analysis; assay type: functional, organism-based; settings: dose 3.512 10^-6M, time 21.0 day; in short: as §2
[26] = tested on: Mus musculus; experiment: Anti-asthmatic activity in OVA-induced female BALB/c mouse model assessed as restoration of structure of alveolar septa at 3.512 x 10^-6M, ip for 30 min before every ovalbumin challenge on day 0 and 7 and measured after 21 days by H and E staining based microscopic analysis; assay type: functional, organism-based; settings: dose 3.512 10^-6M, time 21.0 day; in short: as §2
[27] = tested on: Mus musculus; experiment: Anti-asthmatic activity in OVA-induced female BALB/c mouse model assessed as restoration of structure of bronchial epithelium at 3.512 x 10^-6M, ip for 30 min before every ovalbumin challenge on day 0 and 7 and measured after 21 days by H and E staining based microscopic analysis; assay type: functional, organism-based; settings: dose 3.512 10^-6M, time 21.0 day; in short: as §2
[28] = tested on: Mus musculus; experiment: Anti-asthmatic activity in OVA-induced female BALB/c mouse model assessed as restoration of structure of airway smooth muscle at 3.512 x 10^-6M, ip for 30 min before every ovalbumin challenge on day 0 and 7 and measured after 21 days by H and E staining based microscopic analysis; assay type: functional, organism-based; settings: dose 3.512 10^-6M, time 21.0 day; in short: as §2
[29] = tested on: RBL-2H3; experiment: Inhibition of mast cell degranulation in DNP-HSA antigen sensitized rat RBL-2H3 cells assessed as reduction in beta-hexoaminosidase release at 1 mM preincubated for 5 mins followed by DNP addition and measured after 1 hr by multiplate reader relative to control; assay type: functional; settings: RBL-2H3, 1.083 h, time 65 min; in short: as §1

Chain of Albumin (P02769 whole entry): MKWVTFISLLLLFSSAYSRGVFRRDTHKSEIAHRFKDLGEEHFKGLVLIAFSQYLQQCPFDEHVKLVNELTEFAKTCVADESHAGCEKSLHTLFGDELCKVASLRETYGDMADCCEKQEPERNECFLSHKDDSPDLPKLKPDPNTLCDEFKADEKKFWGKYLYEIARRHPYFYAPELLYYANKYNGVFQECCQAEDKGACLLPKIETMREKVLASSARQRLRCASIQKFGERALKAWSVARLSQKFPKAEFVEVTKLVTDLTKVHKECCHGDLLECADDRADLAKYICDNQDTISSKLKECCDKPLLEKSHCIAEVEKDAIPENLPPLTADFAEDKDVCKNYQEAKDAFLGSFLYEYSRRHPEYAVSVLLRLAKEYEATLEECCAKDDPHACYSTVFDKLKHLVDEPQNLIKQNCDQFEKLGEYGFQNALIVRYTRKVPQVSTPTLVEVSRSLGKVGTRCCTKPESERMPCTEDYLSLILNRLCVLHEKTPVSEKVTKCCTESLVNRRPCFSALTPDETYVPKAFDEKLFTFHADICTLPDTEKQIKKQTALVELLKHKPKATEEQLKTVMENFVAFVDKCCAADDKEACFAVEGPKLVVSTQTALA

Compound: C[C@]12C=CC(=O)C=C1CC[C@@H]1[C@@H]2[C@@H](O)C[C@@]2(C)[C@H]1C[C@H]1O[C@@H](C3CCCCC3)O[C@]12C(=O)COC(=O)CN
- inhibition [1]: Active
- Activity [2]: inactive
- Activity [3]: inactive
- Activity [4]: Active
- Activity [5]: inactive

Compound: C[C@]12C=CC(=O)C=C1CC[C@@H]1[C@@H]2[C@@H](O)C[C@@]2(C)[C@H]1C[C@H]1O[C@@H](C3CCCCC3)O[C@]12C(=O)COC(=O)CN=C=S
- half-life at 100 µM [6]: > 1440 min
- half-life at 100 µM [7]: > 1440 min
- half-life at 200 µM [8]: 84 min
- solubility at 6 h [9]: < 0.1 µg/mL
- solubility at 6 h [10]: 0.25 µg/mL (≈ 0.439 µM)
- solubility at 6 h [11]: 0.55 µg/mL (≈ 0.965 µM)
- Activity [12]: ~ 2 uM
- Activity [13]: ~ 2 uM
- Activity [14]: Non-Toxic
- inhibition [1]: Active
- inhibition [15]: Dose-Dependent Effect
- Activity [16]: Active
- Activity [17]: inactive
- Activity [18]: inactive
- Activity [19]: inactive
- Activity [20]: Active
- Activity [21]: Active
- Activity [22]: Active
- Activity [23]: Active
- Activity [24]: Dose-Dependent Effect
- Activity [25]: Active
- Activity [26]: Active
- Activity [27]: Active
- Activity [28]: Active

Compound: O=C(O)c1cc(=O)c2c(OCC(O)COc3cccc4oc(C(=O)O)cc(=O)c34)cccc2o1 [CROMOLYN]
- inhibition at 1000 µM [29]: ~25%
